Values after ≈ are worked out from the molar mass of the structure shown.

As usually defined, the MIC is the smallest concentration in the dilution series that meets the test's criterion for growth inhibition. The low end stands for inhibition by little substance, the high end for a need for much substance. In general, Tmax refers to the time at which the peak concentration occurs. In general, inhibition refers to the relative decrease from the control value, in per cent. Higher therefore signals strong suppression. By ED50 is commonly meant the dose that gives a 50% effect, or the effect in half of the subjects. The low end stands for greater potency, the high end for weaker potency. The IC50 is the concentration at which inhibition is half-maximal. Read a low IC50 as greater potency in that assay. Usually half-life stands for how long it takes for the measured level to halve. One may read the Cmax as the peak of the concentration-time curve. For orientation: AUC means concentration integrated over time.

Data set [1] deals with Staphylococcus epidermidis. The data set is described as follows: Antibacterial activity against methicillin-resistant Staphylococcus epidermidis AUCC 704 after 16 to 20 hrs by broth microdilution method. The class given is functional. Summed up:
(§1)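 Broth microdilution in MHB, serial two-fold compound dilutions; final inoculum 5 × 10⁵ CFU/mL; broth, compound and organism controls in duplicate; S. aureus ATCC 29213 as quality control strain; incubation 35 °C, 16–20 h, ambient air; growth read by unaided eye with viewing device, end point set against no-antibiotic control wells.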
For orientation: Broth dilution looks for growth in wells or tubes with falling amounts of substance.

Data set [2] has as its system Staphylococcus aureus. The data set is described as follows: Antibacterial activity against methicillin-resistant Staphylococcus aureus ATCC 33591 after 16 to 20 hrs by broth microdilution method. In kind it is functional. The procedure, abridged: as §1
Data set [3] can be described thus: Tmax in Swiss albino CD-1 mouse at 10 mg/kg, po administered as single dose. The following applies: in vivo. Set-up: dose 10 mg/kg, route oral. The class given is ADME, organism-based. Summed up: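 Oral gavage, 10 mg/kg single dose, given as a suspension in 0.25% Tween 80 with 0.225% sodium carboxymethyl cellulose. Blood drawn from the retro-orbital plexus into EDTA at set times (sparse sampling, n = 3 per time point). Plasma stored at −20 °C and assayed by LC-MS/MS. Parameters from non-compartmental analysis.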

For data set [4], the target named is T1, Enoyl-[acyl-carrier-protein] reductase [NADPH] FabI (Staphylococcus aureus) (UniProt Q6GI75).
T1 sequence (whole entry): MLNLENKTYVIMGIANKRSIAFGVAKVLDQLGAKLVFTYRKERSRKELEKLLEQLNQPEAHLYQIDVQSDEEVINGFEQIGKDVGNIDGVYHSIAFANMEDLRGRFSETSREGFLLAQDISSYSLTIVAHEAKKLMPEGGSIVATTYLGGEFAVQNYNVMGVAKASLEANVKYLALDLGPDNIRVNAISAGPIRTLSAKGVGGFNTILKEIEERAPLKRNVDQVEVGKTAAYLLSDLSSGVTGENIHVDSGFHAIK
As to the kind of experiment: Inhibition of Staphylococcus aureus FabI-mediated reduction of enoyl-ACP preincubated at 1 uM for 30 mins measured after 2 hrs by spectrophotometry. Summed up:
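Spectrophotometric FabI assay in 100 mM sodium ADA buffer, pH 6.5. Enzyme (2400 ng/assay) preincubated 30 min with NADH and compound. Reaction started with crotonoyl CoA. After 2 h at room temperature, NADH oxidation read as the fall in absorbance at 340 nm.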

The subject of data set [5] is Staphylococcus aureus. As to the kind of experiment: Antibacterial activity against methicillin-sensitive Staphylococcus aureus ATCC 29213 after 16 to 20 hrs by broth microdilution method. The class given is functional. The procedure, abridged: as §1
Data set [6] deals with Staphylococcus aureus. As to the kind of experiment: Antibacterial activity against methicillin-resistant Staphylococcus aureus ATCC 33591 infected in Swiss albino CD-1 mouse compound administered orally bid at 1 hr and 4 hrs post infection. In kind it is functional. As to conditions: ATCC 33591, po.
The target of data set [7] is T2, Enoyl-[acyl-carrier-protein] reductase [NADPH] FabI (Staphylococcus aureus, UniProt Q6GI75).
T2 sequence (Q6GI75 whole entry): T1 sequence (whole entry)
The data set is described as follows: Inhibition of Staphylococcus aureus FabI-mediated reduction of enoyl-ACP preincubated for 30 mins measured after 2 hrs by spectrophotometry.

Data set [8] is described as follows: Metabolic stability in mouse liver mirosomes assessed as compound remaining at 1 uM after 60 mins by LC-MS/MS analysis. In kind it is ADME, tissue-based. As to conditions: liver microsomes, read-out: Stability. Summed up:
(§2)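 Compound tested at 1 µM in mouse liver microsomes (0.3 mg/mL protein) with 1 mM NADPH in KH₂PO₄ buffer, pH 7.4, at 37 °C. Reactions stopped at 0, 15 and 60 min with acetonitrile containing carbamazepine internal standard. Samples centrifuged and the supernatant analysed by LC-MS/MS.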
(Microsomes from liver hold many membrane-bound enzymes, among them those of drug oxidation.)

A short description of data set [9]: Half life in Swiss albino CD-1 mouse at 10 mg/kg, po administered as single dose. In kind it is ADME, organism-based. Set-up: dose 10 mg/kg, route oral. The following applies: in vivo. The procedure, abridged: (§3)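 Blood drawn from the retro-orbital plexus into EDTA at set times (sparse sampling, n = 3 per time point). Plasma stored at −20 °C and assayed by LC-MS/MS. Parameters from non-compartmental analysis.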

The nature of data set [10]: Cmax in Swiss albino CD-1 mouse at 10 mg/kg, po administered as single dose. The class given is ADME, organism-based. Set-up: dose 10 mg/kg, route oral. The following applies: in vivo. The procedure, abridged: as §3
A short description of data set [11]: AUC in Swiss albino CD-1 mouse at 10 mg/kg, po administered as single dose. The class given is ADME, organism-based. Also noted: dose 10 mg/kg, route oral. As to conditions: plasma. The procedure, abridged:
as §3

The nature of data set [12]: Metabolic stability in mouse liver mirosomes assessed as compound remaining at 1 uM after 15 mins by LC-MS/MS analysis. The class given is ADME, tissue-based. The following applies: liver microsomes, read-out: Stability. Summed up:
as §2

On to `Cc1c(C2CN(C(=O)/C=C/c3cnc4c(c3)CCC(=O)N4)C2)oc2ccccc12`, for which the MIC stood at 0.5 µg/mL (≈ 1.29 µM) in data set [1], 0.06 µg/mL (≈ 0.155 µM) in [2] and 0.06 µg/mL (≈ 0.155 µM) in data set [5]. Moreover, the Tmax in [3] is 2 h. The inhibition in data set [4] stood at 96%. Further, the ED50 in data set [6] worked out at 0.9 mg/kg. In [7], the midpoint of inhibition, the IC50, lay at 141 nM.
As to `Cc1c(C2CN(C(=O)/C=C/c3cnc4c(c3)CNCC(=O)N4)C2)oc2ccccc12`, the results for the MIC in data set [1], in data set [2] and in [5] were 1 µg/mL (≈ 2.48 µM), 0.25 µg/mL (≈ 0.621 µM) and 0.25 µg/mL (≈ 0.621 µM), respectively. The remaining at 1 h, 1 µM in data set [8] amounted to 76.4%. Moreover, in [9], the half-life is 8.5 h. Also, the Tmax in data set [3] worked out at 0.5 h. This molecule also registered a peak concentration (Cmax) in data set [10] of 2250 ng/mL. In addition, the exposure (AUC) in data set [11] was 9000 ng·h/mL. This molecule also had an inhibition in data set [4] of 83%. Besides, the remaining at 0.25 h, 1 µM in data set [12] came to 96.2%. This molecule returned a half-inhibitory concentration (IC50) in data set [7] of 384 nM.
`CC(=O)NC[C@H]1CN(c2ccc(N3CCOCC3)c(F)c2)C(=O)O1` [LINEZOLID]: in data set [6], the 50% effect level (ED50) was put at a dose of 2.8 mg/kg.
Turning to `Cc1c(CN(C)C(=O)/C=C/c2cnc3c(c2)CCC(=O)N3)oc2ccccc12` [AFN-1252], the MIC in data set [1], in data set [2] and in data set [5] was 0.008 µg/mL (≈ 0.0213 µM) each time. For the same molecule, the remaining at 1 h, 1 µM in [8] is 17.5%. Besides, in data set [9], the half-life was 1.84 h. In addition, the Tmax in [3] was found to be 1 h. Besides, the concentration in data set [10] peaked (Cmax) at 440 ng/mL. This molecule also returned an AUC in [11] of 2200 ng·h/mL. For the same molecule, in [4], the inhibition came out at 100%. In addition, the remaining at 0.25 h, 1 µM in [12] is 55.4%. For the same molecule, 29 nM corresponded to half-maximal inhibition in data set [7] (IC50).

For the origin of these results see ChEMBL document CHEMBL3352330, “Discovery of azetidine based ene-amides as potent bacterial enoyl ACP reductase (FabI) inhibitors” (Eur J Med Chem, 2014).
